High-throughput results: PubChem, several laboratories
Hits are enriched below; roughly 4.9% of the tested compounds scored in any of these assays.
APP 5'UTR act: activators of APP 5'UTR luciferase reporter, primary screen, SH-SY5Y cells | SH-SY5Y APP 5'UTR luciferase reporter, luminescence; zero percent = DMSO vehicle wells | activation, % at 2 µM | actives 1% (n = 190,000) | AID 1276, 2008;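 active = activation above a set limit, based on mean plus 3 SD of controls, cut at about 140% in these data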
STAT3 inh: IL-6 driven STAT3 reporter inhibitors, primary screen, U3A cells, luciferase, luminescence, MLSCN library; actives 0.89% (n = 190,000); inhibition, % at 5.5 µM; IL-6 STAT3-luciferase reporter; host cell line lacks STAT1;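 active = inhibition above the mean inhibition across all screened compounds plus 3 SD, cut at about 44% in these data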;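 note: 0% = DMSO only wells and 100% = 100 µM nifuroxazide control wells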
STAT1 act: STAT1 signaling activators, primary screen, cell-based, HTS, luciferase reporter; activation (% of control), % at 5.5 µM; NIH 3T3 STAT1-luciferase reporter, IFN-gamma, luminescence; 100% = IFN-gamma alone, no compound; actives 2.6% (n = 200,000);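 active = activation above the screen-wide mean activation plus 3 SD, cut at about 130% in these data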;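 note: raw ratio to IFN-gamma control signal so 100% means no change and 0% no light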
NF-kB neuron act: activators of NF-kB expression in neurons, primary screen, cell-based, HTS; human neuronal cells, NF-kB reporter expression; stronger effect = higher value; fold change at 12.5 µM; actives 1.6% (n = 190,000); AID 1239, 2008; in the data active = fold change above about 3.3
STAT1 inh: STAT1 signaling inhibitors, primary screen, cell-based, HTS, luciferase reporter. NIH 3T3 STAT1-luciferase reporter, IFN-gamma, luminescence. inhibition, % at 5.5 µM. actives 0.35% (n = 200,000). AID 920, 2007;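 active = inhibition above a set limit, the mean inhibition across all tested compounds plus 3 SD, cut at about 34% in these data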;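 note: 0% = IFN-gamma with DMSO and 100% = IFN-gamma with 300 µM nifuroxazide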
STAT3 activator: IL-6 driven STAT3 reporter potentiators, primary screen, U3A cells, luciferase, luminescence, MLSCN library | actives 0.91% (n = 190,000) | activation (% of control), % at 5.6 µM | IL-6 STAT3-luciferase reporter; 100% = signal with IL-6 EC80 alone | AID 871, 2007;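 active = activation above the screen-wide mean of compound activation plus 3 SD, cut at about 130% in these data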;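 note: 0% = background luminescence of wells with medium and substrate only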
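Test system: STAT3-luciferase reporter U3A cells; Detection: reporter luminescence signal; Times: 1 h compound pre-exposure, 6 h IL-6 stimulation, 37 °C; Benchmarks: IL-6-only high control; Also added: IL-6 stimulus at 33 ng/mL final.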
Active calls of the source: *; nt = no result given.

SMILES | APP 5'UTR act | STAT3 inh | STAT1 act | NF-kB neuron act | STAT1 inh | STAT3 activator
CCN=C(NC#N)SCc1c(F)cccc1Cl | 11.2 | -6.5 | 92.5 | 0.96 | 8.5 | 110.1
CSc1ccc(/C=C/C(=O)Nc2ccccc2)cc1 | 210.3* | 79.2* | 49.8 | 6.28* | 53.3* | 36.5
Cc1ccc(Nc2ncnc3nc[nH]c23)cc1Cl | 98.3 | 4.1 | 110.2 | 3.31* | -11.2 | 103.9
CC(=O)c1cccc(Nc2nc(-c3cccc([N+](=O)[O-])c3)cs2)c1 | 1.4 | 6.8 | 131.2* | 1.53 | -46.5 | 102.3
c1ccc(-c2nnc(-c3ccccn3)nc2NC2CCCCC2)cc1 | -76.7 | 7.2 | 102.7 | 0.83 | -3.0 | 95.4
Cc1ccc2c(c1)N(C(=O)c1ccco1)C(C)(C)c1ssc(=S)c1-2 | 23.9 | 3.8 | 96.8 | 0.98 | 3.5 | 97.0
O=C(Cc1c(F)cccc1Cl)Nc1nc2ccccc2s1 | 51.0 | -1.0 | 135.3* | 1.02 | -42.8 | 104.9
CNC(=O)c1ccsc1NC(=O)c1ccc2c(c1)CCCC2 | 63.0 | -25.2 | 130.8* | 0.94 | -33.9 | 121.6
COC(=O)c1cnc(SCc2ccc(Cl)cc2)n1C | 226.9* | 6.2 | 116.6 | 1.77 | -18.6 | 96.9
O=C(OCC(=O)c1c[nH]c2ccccc12)c1cc(Br)ccc1O | -4.6 | -3.7 | 101.8 | 1.25 | -3.8 | 113.7
CCc1nnc(NC(=O)CN2CCN(c3ccc(Cl)cc3)CC2)s1 | nt | 8.5 | 102.4 | nt | 0.6 | 95.4
Cc1ccc2oc(-c3ccccc3)c(C(=O)O)c(=O)c2c1 | 166.1* | -24.4 | 124.2 | 4.03* | -26.9 | 122.5
COc1ccc(-c2cc3ncc(C(C)=O)c(C)n3n2)cc1 | 141.4* | 19.9 | 135.0* | 2.79 | -37.4 | 87.3
O=C(NCc1ccccn1)Nc1cccc(Cl)c1 | 72.3 | -11.1 | 133.3* | 3.72* | -33.9 | 115.3
COc1cccc(-c2cc(C(=O)Nc3ccccc3SC)no2)c1 | 50.5 | 11.6 | 129.2* | 1.32 | -32.1 | 98.4
Clc1ccc(N/N=C/c2ccncc2)cc1Cl | 76.0 | 23.0 | 124.3 | 1.66 | -26.9 | 82.2
C/C(N)=C(/C#N)C(=O)CSc1nc2ccc(C)cc2[nH]1 | 140.8* | -17.4 | 150.4* | 4.31* | -51.9 | 118.2
COc1ccc(NC(=O)C(C)N2C(=O)c3ccccc3C2=O)cc1S(=O)(=O)N1CCOCC1 (configuration not stated) | -8.5 | 4.5 | 98.3 | 1.37 | 1.2 | 107.1
COc1ccc(CNC(=O)c2noc3c2CCCCC3)cc1 | -1.3 | 7.2 | 105.8 | 1.63 | -4.8 | 99.4
CC1CCc2c(nc3sc4c(c3c2N)CCCC4)C1 (configuration not stated) | 65.2 | -13.5 | 134.6* | 1.8 | -36.7 | 109.6
Cc1ccc(/C=C2\Sc3ccccc3C2=O)s1 | 28.2 | -7.5 | 92.9 | 5.52* | 7.9 | 116.7
CC(=O)Nc1ccc2ccccc2c1 | -5.4 | 0.6 | 99.0 | 1.71 | 1.0 | 105.6
COc1cc(/C=N\NC(=O)c2ccc(=O)[nH]n2)cc(OC)c1OC | -10.2 | -15.8 | 91.9 | 3.55* | 9.0 | 124.0
Nc1cc(N)cc(-c2nc3ccccc3[nH]2)c1 | 15.4 | -13.6 | 109.4 | 0.56 | -10.3 | 117.9
CCC(=O)Nc1cc2nn(-c3ccccc3)nc2cc1Cl | 116.1 | 26.6 | 143.6* | 2.69 | -47.9 | 82.4
SMILES | APP 5'UTR act | STAT3 inh | STAT1 act | NF-kB neuron act | STAT1 inh | STAT3 activator
Cc1ccc(Cc2cnc(NC(=O)C3CCCO3)s2)cc1 (configuration not stated) | 145.2* | -1.5 | 134.6* | 4.51* | -38.7 | 102.3
CCOC(=O)N1CCN(C(=O)/C=C/c2cccc([N+](=O)[O-])c2)CC1 | 19.0 | 7.3 | 93.9 | 1.14 | 6.3 | 100.2
OC(COCC1CC=CCC1)Cn1cnc2ccccc21 (configuration not stated) | 13.0 | -0.1 | 99.7 | 1.01 | 0.4 | 98.8
O=C(N/N=C/C=C/c1ccccc1)c1ccncc1 | -11.3 | 1.9 | 101.6 | 1.17 | -1.5 | 97.2
COc1ccc2c(c1)C(=O)[C@@H](O)[C@H](c1ccc(OC)c(Br)c1)O2 | 28.2 | 8.5 | 105.5 | 1.43 | -6.0 | 90.5
COc1ccc(-c2nn(-c3ccccc3)cc2/C=C/C(=O)N2CCOCC2)cc1OC | 8.0 | 9.1 | 91.8 | 1.25 | 8.1 | 94.5
O=C(O)C1C2CCC(O2)C1C(=O)NCc1ccc(Cl)cc1 (configuration not stated) | -4.5 | 1.6 | 96.7 | 0.82 | 3.7 | 102.8
O=[N+]([O-])c1ccccc1Sc1nccn1Cc1ccccc1 | -1.9 | 3.6 | 90.2 | 1.28 | 10.8 | 101.6
CCC(=O)N1CCN(c2ccc(Cl)cc2NC(=O)Cc2ccc(Cl)cc2)CC1 | -9.4 | -3.2 | 89.2 | 0.56 | 11.8 | 107.8
CC(C)(C)C(=O)Nc1ccc(N=Nc2ccccc2)cc1 | 114.4 | 87.5* | 37.0 | 1.14 | 67.0* | 28.4
O=C(Nc1ccc2c(c1)CCC2)C1CCCN(c2ncccn2)C1 (configuration not stated) | 58.9 | -2.1 | 144.0* | 2.65 | -47.5 | 105.7
O=C(CN1CCCc2ccccc21)NCCc1ccc(F)cc1 | 19.1 | -7.9 | 90.0 | 0.92 | 9.6 | 109.6
Cc1cc(C(=O)COc2cccnc2[N+](=O)[O-])c(C)n1Cc1cccs1 | 1.1 | 32.5 | 87.3 | 1.11 | 13.1 | 74.8
COc1ccc(C(=O)Cc2ccc(F)cc2)c(OC)c1 | 46.1 | 5.6 | 138.5* | 1.94 | -43.6 | 98.5
O=c1oc2ccccc2cc1-c1cn2ccccc2n1 | 31.9 | 95.6* | 23.4 | 0.67 | 81.4* | 19.7
CCOC(=O)c1sc(NC(=O)c2ccccc2)cc1C | 117.3 | 14.6 | 145.2* | 6.73* | -49.1 | 93.6
Cc1cc(C)c2nc(SCC(=O)N3CC(=O)Nc4ccccc43)c(C#N)cc2c1 | -95.9 | 9.9 | 104.2 | 3.46* | -4.6 | 93.4
CCOCC(=O)Nc1cc(C(=O)NCCc2ccccc2)ccc1Cl | 64.8 | 3.4 | 130.5* | 1.69 | -35.4 | 100.0
COC(=O)c1ccc(N=Nc2ccccc2)cc1 | 39.1 | 13.0 | 132.0* | 3.28 | -35.1 | 91.2
Cc1nn(C(=O)c2ccc3c(c2)OCO3)c(N)c1-c1ccccc1 | 11.7 | 5.8 | 124.2 | 1.64 | -27.0 | 99.5
CCOC(=O)NC(=O)CSc1nc(C)cc(C)c1C#N | 113.2 | 27.7 | 122.5 | 3.41* | -26.4 | 80.2
CC(C)N(Cc1ccccc1)CC(O)COc1ccc(S(=O)(=O)N2CCOCC2)cc1Cl (configuration not stated) | 6.7 | -1.7 | 96.7 | 1.04 | 1.1 | 102.6
O=C1c2ccccc2S(=O)(=O)N1CC1CC(c2ccc(Cl)cc2)=NO1 (configuration not stated) | 99.9 | 3.5 | 139.4* | 1.37 | -43.4 | 100.2
